In ChEMBL document CHEMBL1129963, “Sulfonimidamide analogs of oncolytic sulfonylureas” (J Med Chem, 1997) one finds inhibition in vivo, IC50 and Activity data, which are given here for 24 compounds.

Structures are written as SMILES. ≈ marks a conversion by molar mass, not a printed value. A value given as a limit tells only on which side of the number the result lay.

For data set [1], the system named is Mus musculus. As to the kind of experiment: In vivo antitumor activity of compound against subaxillary implanted 6C3HED lymphosarcoma implanted in C3H mice at a dose of 50 mg/kg administered perorally twice daily for a period of 8 days. Format: functional. The note with it: 192 h, route oral. The method, boiled down:
(§1)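 6C3HED lymphosarcoma was carried in C3H mice. Compound was dosed at the stated route and schedule for 8 days (daily, twice daily, or days 1, 3, 5, 7) and tumor growth inhibition was scored against controls. The table value is the lowest dose giving >80% inhibition, or the highest dose tested. Deaths per group were recorded.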

A further data set deals with CCRF-CEM. The data set can be described thus: In vitro cytotoxicity against CCRF-CEM cells. It counts as functional, cell-based. The note with it: Homo sapiens. In outline:
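CCRF-CEM cells were grown in culture for 72 h with compound. The value is the concentration that inhibited growth to 50% of control growth.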

Data set [2] has as its system Mus musculus. As to the kind of experiment: In vivo antitumor activity against subaxillary implanted 6C3HED lymphosarcoma implanted in C3H mice at a dose of 150 mg/kg administered perorally twice daily for a period of 8 days. It counts as functional. The note with it: Mus musculus, 6C3HED, po, 192 h. In outline:
as §1

Data set [3] relates to Mus musculus. The data set can be described thus: In vivo antitumor activity against subaxillary implanted 6C3HED lymphosarcoma implanted in C3H mice at a dose of 300 mg/kg administered perorally twice daily for a period of 8 days. Format: functional. The note with it: 192 h, route oral. In outline:
as §1

The nature of data set [4]: (§2) Metabolic breakdown to the o-sulfate of p-chloroaniline (2-amino-5-chlorophenyl sulfate) by giving 100 mg/kg oral doses of the compound. It counts as ADME, organism-based. Set-up: dose 100 mg/kg, route oral. Conditions: in vivo. In outline: (§3)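 Groups of two to four mice received single 100 mg/kg oral doses of each compound. Urine was pooled over 0-24 h, and the 2-amino-5-chlorophenyl sulfate excreted in 24 h per mouse was quantified as the marker of p-chloroaniline release.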

The test system of data set [5] is Mus musculus. The data set can be described thus: In vivo antitumor activity of compound against subaxillary implanted 6C3HED lymphosarcoma implanted in C3H mice at a dose of 150 mg/kg administered intraperitoneally daily for a period of 8 days. It counts as functional. The note with it: ip, 192 h, route intraperitoneal. In outline:
as §1

In data set [6] the test system is Mus musculus. The data set is described as §2. It counts as functional. The method, boiled down:
as §3

Data set [7] deals with Mus musculus. The data set can be described thus: In vivo antitumor activity of compound against subaxillary implanted 6C3HED lymphosarcoma implanted in C3H mice at a dose of 19 mg/kg administered perorally on days 1, 3, 5, 7. The note with it: route oral. Format: functional. In outline:
as §1

In data set [8] the test system is Mus musculus. As to the kind of experiment: In vivo antitumor activity of compound against subaxillary implanted 6C3HED lymphosarcoma implanted in C3H mice at a dose of 75 mg/kg administered perorally twice daily for a period of 8 days. Format: functional. Conditions: 192 h, route oral. In outline: as §1
The test system of data set [9] is Mus musculus. As to the kind of experiment: In vivo antitumor activity against subaxillary implanted 6C3HED lymphosarcoma implanted in C3H mice at a dose of 300 mg/kg administered perorally daily for a period of 8 days. It counts as functional. Conditions: 192 h, route oral. In outline: as §1
The test system of data set [10] is Mus musculus. The data set can be described thus: In vivo antitumor activity of compound against subaxillary implanted 6C3HED lymphosarcoma implanted in C3H mice at a dose of 25 mg/kg administered perorally twice daily for a period of 8 days. It counts as functional. The note with it: 192 h, route oral. The method, boiled down:
as §1

Data set [11] has as its system Mus musculus. The data set can be described thus: In vivo antitumor activity of compound against subaxillary implanted 6C3HED lymphosarcoma implanted in C3H mice at a dose of 200 mg/kg administered perorally twice daily for a period of 8 days. Format: functional. The note with it: 192 h, route oral. The method, boiled down:
as §1

Usually inhibition in vivo stands for the relative decrease from the control value, in per cent. The IC50 is the concentration that inhibits the measured activity by half. As to `N[S+]([O-])(=NC(=O)Nc1ccc(Cl)cc1)c1ccc(Cl)cc1` (centres undefined), the inhibition in vivo at 50 mg/kg with Mus musculus [1] was 80%. For the same compound, the half-inhibitory concentration (IC50) in the data set on CCRF-CEM came to 12.3 µg/mL (≈ 35.7 µM).
On to `N[S+]([O-])(=NC(=O)Nc1ccc(Cl)cc1)c1ccc(Br)cc1` (centres undefined), for which, in the data set with CCRF-CEM, the concentration for half-maximal inhibition (IC50) was 10.6 µg/mL (≈ 27.3 µM). The same compound registered an inhibition in vivo at 150 mg/kg with Mus musculus [2] of 89%.
With `CCCCN(C(C)=O)[S+]([O-])(=NC(=O)Nc1ccc(Cl)cc1)c1ccc(C)cc1` (centres undefined), the IC50 in the data set with CCRF-CEM came out at 12.5 µg/mL (≈ 29.6 µM). This compound registered an inhibition in vivo at 300 mg/kg in the data set with Mus musculus [3] of 53%.
In the data set on CCRF-CEM, `Cc1ccc([S+](N)([O-])=NC(=O)Nc2ccc(F)cc2)cc1` (centres undefined) registered an IC50 of more than 20 µg/mL. This compound showed an inhibition in vivo at 300 mg/kg in the data set on Mus musculus [3] of 0%.
In the data set with CCRF-CEM, `CCN[S+]([O-])(=NC(=O)Nc1ccc(Cl)cc1)c1ccc(C)cc1` (centres undefined) registered a concentration for half-maximal inhibition (IC50) of 13.8 µg/mL (≈ 39.2 µM). This compound also showed an inhibition in vivo at 150 mg/kg in the data set on Mus musculus [2] of 87%.
`N[S+]([O-])(=NC(=O)Nc1ccc(Cl)cc1)c1ccc2c(c1)CCC2` (centres undefined) returned an IC50 in the data set with CCRF-CEM of more than 20 µg/mL. Besides, in [4], the Activity is less than 0.15 µM. The compound also gave an inhibition in vivo at 150 mg/kg in the data set with Mus musculus [5] of 86%.
In the data set on CCRF-CEM, `CCCCN(C(C)=O)[S+]([O-])(=NC(=O)N(C(C)=O)c1ccc(Cl)cc1)c1ccc(C)cc1` (centres undefined) had an IC50 of 2.9 µg/mL (≈ 6.25 µM). The compound also returned an inhibition in vivo at 300 mg/kg with Mus musculus [3] of 10%.
Compound `Cc1ccc([S+](N)([O-])=NC(=O)Nc2ccc(Br)cc2)cc1` (centres undefined) had an IC50 in the data set with CCRF-CEM of more than 20 µg/mL. This compound also came in with an inhibition in vivo at 150 mg/kg with Mus musculus [2] of 100%.
Turning to `CC(=O)N[S+]([O-])(=NC(=O)Nc1ccc(Cl)cc1)c1ccc(C)cc1` (centres undefined), the 50% inhibitory concentration (IC50) in the data set on CCRF-CEM was more than 20 µg/mL. At 300 mg/kg the inhibition in vivo in the data set on Mus musculus [3] was 84%.
Take `O=C(Nc1ccc(Cl)cc1)NS(=O)(=O)c1ccc2c(c1)CCC2` [SULOFENUR]: the Activity in the data set with Mus musculus [6] is 0.37 µM. Further, the inhibition in vivo at 150 mg/kg with Mus musculus [2] is 91%.
As for `Cc1ccc([S+](N)([O-])=NC(=O)Nc2ccc(OCc3ccccc3)cc2)cc1` (centres undefined), the half-maximal inhibitory concentration (IC50) in the data set with CCRF-CEM is more than 20 µg/mL. At 300 mg/kg the inhibition in vivo in the data set on Mus musculus [3] was 5%.
In turn, `Cc1cc([S+](N)([O-])=NC(=O)Nc2ccc(Cl)cc2)cc(C)c1C` (centres undefined) yielded an inhibition in vivo at 19 mg/kg in the data set on Mus musculus [7] of 95%. In the data set with CCRF-CEM, this compound yielded a 50% inhibitory concentration (IC50) of 12.7 µg/mL (≈ 36.1 µM).
On to `N[S+]([O-])(=NC(=O)Nc1ccc(Cl)cc1)c1ccc(CO)cc1` (centres undefined), for which testing at 75 mg/kg in the data set on Mus musculus [8] gave an inhibition in vivo of 99%. Further, in the data set with CCRF-CEM, the IC50 is more than 20 µg/mL.
On to `Cc1ccc([S+]([O-])(=NC(=O)Nc2ccc(Cl)cc2)Nc2ccccc2)cc1` (centres undefined), for which at 300 mg/kg the inhibition in vivo in the data set with Mus musculus [9] was 5%. In the data set on CCRF-CEM, this compound had an IC50 of 7 µg/mL (≈ 17.5 µM).
`CCc1ccc([S+](N)([O-])=NC(=O)Nc2ccc(Cl)cc2)cc1` (centres undefined): the IC50 in the data set with CCRF-CEM is more than 20 µg/mL. Testing at 25 mg/kg in the data set with Mus musculus [10] gave an inhibition in vivo of 91%.
In turn, `CC(C)(C)c1ccc([S+](N)([O-])=NC(=O)Nc2ccc(Cl)cc2)cc1` (centres undefined) yielded a concentration for half-maximal inhibition (IC50) in the data set with CCRF-CEM of 1.7 µg/mL (≈ 4.65 µM). The compound further showed an inhibition in vivo at 300 mg/kg in the data set with Mus musculus [3] of 11%.
Turning to `Cc1ccc([S+](N)([O-])=NC(=O)Nc2ccccc2)cc1` (centres undefined), the IC50 with CCRF-CEM was more than 20 µg/mL. In the data set on Mus musculus [2], the inhibition in vivo at 150 mg/kg was 0%.
`CC(=O)N(C(=O)N=[S+]([O-])(c1ccc(C)cc1)N(C)C(C)=O)c1ccc(Cl)cc1` (centres undefined) gave a concentration for half-maximal inhibition (IC50) with CCRF-CEM of 5.6 µg/mL (≈ 13.3 µM). The compound also gave an inhibition in vivo at 150 mg/kg in the data set on Mus musculus [2] of 83%.
On to `Cc1ccc([S+]([O-])(=NC(=O)Nc2ccc(Cl)cc2)NCc2ccccc2)cc1` (centres undefined), for which it took 8.7 µg/mL (≈ 21 µM) to reach half-maximal inhibition with CCRF-CEM (IC50). This compound displayed an inhibition in vivo at 300 mg/kg in the data set with Mus musculus [3] of 87%.
Take `C=CCN[S+]([O-])(=NC(=O)Nc1ccc(Cl)cc1)c1ccc(C)cc1` (centres undefined): half-maximal inhibition in the data set with CCRF-CEM (IC50) required 10 µg/mL (≈ 27.5 µM). Further, the inhibition in vivo at 300 mg/kg in the data set with Mus musculus [3] stood at 45%.
`Cc1ccc([S+](N)([O-])=NC(=O)N(C)c2ccc(Cl)cc2)cc1` (centres undefined) returned a half-inhibitory concentration (IC50) in the data set with CCRF-CEM of more than 20 µg/mL. For the same compound, the inhibition in vivo at 150 mg/kg in the data set with Mus musculus [2] is 83%.
Regarding `Cc1cc(C)cc([S+](N)([O-])=NC(=O)Nc2ccc(Cl)cc2)c1` (centres undefined), the inhibition in vivo at 200 mg/kg with Mus musculus [11] came out at 77%. The same compound registered a half-inhibitory concentration (IC50) with CCRF-CEM of 20 µg/mL (≈ 59.2 µM).
Compound `Cc1ccc([S+]([O-])(=NC(=O)Nc2ccc(Cl)cc2)NCC(C)C)cc1` (centres undefined) had an inhibition in vivo at 75 mg/kg in the data set on Mus musculus [8] of 85%. The compound further showed an IC50 in the data set with CCRF-CEM of 0.7 µg/mL (≈ 1.84 µM).
For `CCCN[S+]([O-])(=NC(=O)Nc1ccc(Cl)cc1)c1ccc(C)cc1` (centres undefined), the inhibition in vivo at 300 mg/kg with Mus musculus [9] worked out at 69%. Further, the 50% inhibitory concentration (IC50) in the data set with CCRF-CEM was found to be 10.9 µg/mL (≈ 29.8 µM).
